Test results from ChEMBL document CHEMBL4368898, “Tridecaptin-inspired antimicrobial peptides with activity against multidrug-resistant Gram-negative bacteria” (Medchemcomm, 2019).
Converted amounts (≈) assume the structure as drawn. Where a SMILES comes first, the peptide text is derived from it. [ ]: non-standard residue; d: D form. The star is where a group is joined. d(aIle) = CC[C@H](C)[C@@H](N)C(=O)O; dOrn = NCCC[C@@H](N)C(=O)O; dDab = NCC[C@@H](N)C(=O)O; Octanoyl = CCCCCCCC(=O)*; Orn = NCCC[C@H](N)C(=O)O; Dab = NCC[C@H](N)C(=O)O

Legend:
Format in all cases: functional
Acinetobacter baumannii [1] = assay: Antimicrobial activity against carbapenemase-non-producing Acinetobacter baumannii assessed as inhibition of bacterial growth incubated for 18 hrs by CLSI based serial broth dilution method
How it was run: (§1)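 MIC by microbroth dilution, run in duplicate, reported in μg mL−1 to three significant figures. The Gram-negative panel includes environmental isolates from sewage-contaminated water in Lebanon and clinical isolates from patients. Strains are classed by carbapenemase production.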

Acinetobacter baumannii [2] = assay: Antimicrobial activity against carbapenemase-producing Acinetobacter baumannii ACM 11 assessed as inhibition of bacterial growth incubated for 18 hrs by CLSI based serial broth dilution method; conditions: ACM 11, 18 h; how it was run: as §1
Acinetobacter baumannii [3] = assay: Antimicrobial activity against carbapenemase-producing Acinetobacter baumannii ACM 29 assessed as inhibition of bacterial growth incubated for 18 hrs by CLSI based serial broth dilution method; conditions: ACM 29, 18 h; how it was run: as §1
Enterobacter cloacae = assay: Antimicrobial activity against carbapenemase-producing Enterobacter cloacae […] assessed as inhibition of bacterial growth incubated for 18 hrs by CLSI based serial broth dilution method; how it was run: as §1
Klebsiella pneumoniae [4] = assay: Antimicrobial activity against carbapenemase-non-producing Klebsiella pneumoniae assessed as inhibition of bacterial growth incubated for 18 hrs by CLSI based serial broth dilution method; how it was run: as §1
Klebsiella pneumoniae [5] = assay: Antimicrobial activity against carbapenemase-producing Klebsiella pneumoniae IMP 170 assessed as inhibition of bacterial growth incubated for 18 hrs by CLSI based serial broth dilution method; conditions: IMP 170, 18 h; how it was run: as §1
Klebsiella pneumoniae [6] = assay: Antimicrobial activity against carbapenemase-producing Klebsiella pneumoniae IMP 177 assessed as inhibition of bacterial growth incubated for 18 hrs by CLSI based serial broth dilution method; conditions: IMP 177, 18 h; how it was run: as §1
Klebsiella pneumoniae [7] = assay: Antimicrobial activity against carbapenemase-producing Klebsiella pneumoniae IMP 204 assessed as inhibition of bacterial growth incubated for 18 hrs by CLSI based serial broth dilution method; conditions: IMP 204, 18 h; how it was run: as §1
Klebsiella pneumoniae [8] = assay: Antimicrobial activity against carbapenemase-producing Klebsiella pneumoniae IMP 216 assessed as inhibition of bacterial growth incubated for 18 hrs by CLSI based serial broth dilution method; conditions: IMP 216, 18 h; how it was run: as §1
Klebsiella pneumoniae [9] = assay: Antimicrobial activity against carbapenemase-producing Klebsiella pneumoniae IMP 485 assessed as inhibition of bacterial growth incubated for 18 hrs by CLSI based serial broth dilution method; conditions: IMP 485, 18 h; how it was run: as §1
Pseudomonas oleovorans = assay: Antimicrobial activity against carbapenemase-non-producing Pseudomonas pseudoalcaligenes assessed as inhibition of bacterial growth incubated for 18 hrs by CLSI based serial broth dilution method; conditions: Ectopseudomonas oleovorans; how it was run: as §1

| MIC (Acinetobacter baumannii [1]) | MIC (Acinetobacter baumannii [2]) | MIC (Acinetobacter baumannii [3]) | MIC (Enterobacter cloacae) | MIC (Klebsiella pneumoniae [4]) | MIC (Klebsiella pneumoniae [5]) | MIC (Klebsiella pneumoniae [6]) | MIC (Klebsiella pneumoniae [7]) | MIC (Klebsiella pneumoniae [8]) | MIC (Klebsiella pneumoniae [9]) | MIC (Pseudomonas oleovorans) | Structure (SMILES) |
| --- | --- | --- | --- | --- | --- | --- | --- | --- | --- | --- | --- |
| 100 µg/mL (≈ 64.6 µM) | 50 µg/mL (≈ 32.3 µM) | 50 µg/mL (≈ 32.3 µM) | 25 µg/mL (≈ 16.1 µM) | 100 µg/mL (≈ 64.6 µM) | 25 µg/mL (≈ 16.1 µM) | 25 µg/mL (≈ 16.1 µM) | 25 µg/mL (≈ 16.1 µM) | 25 µg/mL (≈ 16.1 µM) | 25 µg/mL (≈ 16.1 µM) | 12.5 µg/mL (≈ 8.07 µM) | CCCCCCCC(=O)N[C@@H](C(=O)N[C@H](CCCN)C(=O)NCC(=O)N[C@H](CO)C(=O)N[C@H](Cc1c[nH]c2ccccc12)C(=O)N[C@@H](CO)C(=O)N[C@@H](CCCN)C(=O)N[C@H](CCN)C(=O)N[C@@H](Cc1ccccc1)C(=O)N[C@@H](CCC(=O)O)C(=O)N[C@H](C(=O)N[C@@H](C(=O)N[C@@H](C)C(=O)O)[C@@H](C)CC)C(C)C)C(C)C (Octanoyl-[dV][dOrn]G[dS][dW]S[Orn][dDab]FEV[d(aIle)]A-OH) |
| 6.25 µg/mL (≈ 3.89 µM) | 25 µg/mL (≈ 15.6 µM) | 25 µg/mL (≈ 15.6 µM) | 25 µg/mL (≈ 15.6 µM) | 50 µg/mL (≈ 31.2 µM) | 50 µg/mL (≈ 31.2 µM) | 25 µg/mL (≈ 15.6 µM) | 50 µg/mL (≈ 31.2 µM) | 25 µg/mL (≈ 15.6 µM) | 25 µg/mL (≈ 15.6 µM) | 100 µg/mL (≈ 62.3 µM) | CCCCCCCC(=O)N[C@@H](C(=O)N[C@H](CCCCN)C(=O)NCC(=O)N[C@H](CO)C(=O)N[C@H](Cc1c[nH]c2ccccc12)C(=O)N[C@@H](CO)C(=O)N[C@@H](CCCCN)C(=O)N[C@H](CCCCN)C(=O)N[C@@H](Cc1ccccc1)C(=O)N[C@@H](CCC(=O)O)C(=O)N[C@H](C(=O)N[C@@H](C(=O)N[C@@H](C)C(=O)O)[C@@H](C)CC)C(C)C)C(C)C (HELM PEPTIDE1{[CCCCCCCC(=O)[*:2]].[dV].[dK].G.[dS].[dW].S.K.[dK].F.E.V.[CC[C@H](C)[C@@H](N[*:1])C(=O)[*:2]].A}$$$$V2.0) |
| 25 µg/mL (≈ 16.1 µM) | 25 µg/mL (≈ 16.1 µM) | 50 µg/mL (≈ 32.3 µM) | 12.5 µg/mL (≈ 8.07 µM) | 50 µg/mL (≈ 32.3 µM) | 25 µg/mL (≈ 16.1 µM) | 12.5 µg/mL (≈ 8.07 µM) | 12.5 µg/mL (≈ 8.07 µM) | 12.5 µg/mL (≈ 8.07 µM) | 12.5 µg/mL (≈ 8.07 µM) | 6.25 µg/mL (≈ 4.04 µM) | CCCCCCCC(=O)N[C@@H](C(=O)N[C@H](CCCN)C(=O)NCC(=O)N[C@H](CO)C(=O)N[C@H](Cc1c[nH]c2ccccc12)C(=O)N[C@@H](CO)C(=O)N[C@@H](CCCN)C(=O)N[C@H](CCCN)C(=O)N[C@@H](Cc1ccccc1)C(=O)N[C@@H](CCC(=O)O)C(=O)N[C@H](C(=O)N[C@@H](C(=O)N[C@@H](C)C(=O)O)C(C)C)C(C)C)C(C)C (Octanoyl-[dV][dOrn]G[dS][dW]S[Orn][dOrn]FEV[dV]A-OH) |
| 50 µg/mL (≈ 31.7 µM) | 25 µg/mL (≈ 15.9 µM) | 50 µg/mL (≈ 31.7 µM) | 25 µg/mL (≈ 15.9 µM) | 50 µg/mL (≈ 31.7 µM) | 25 µg/mL (≈ 15.9 µM) | 25 µg/mL (≈ 15.9 µM) | 25 µg/mL (≈ 15.9 µM) | 25 µg/mL (≈ 15.9 µM) | 25 µg/mL (≈ 15.9 µM) | 25 µg/mL (≈ 15.9 µM) | CCCCCCCC(=O)N[C@@H](C(=O)N[C@H](CCCCN)C(=O)NCC(=O)N[C@H](CO)C(=O)N[C@H](Cc1c[nH]c2ccccc12)C(=O)N[C@@H](CO)C(=O)N[C@@H](CCCCN)C(=O)N[C@H](CCN)C(=O)N[C@@H](Cc1ccccc1)C(=O)N[C@@H](CCC(=O)O)C(=O)N[C@H](C(=O)N[C@@H](C(=O)N[C@@H](C)C(=O)O)[C@@H](C)CC)C(C)C)C(C)C (Octanoyl-[dV][dK]G[dS][dW]SK[dDab]FEV[d(aIle)]A-OH) |
| 12.5 µg/mL (≈ 8 µM) | 50 µg/mL (≈ 32 µM) | 50 µg/mL (≈ 32 µM) | 6.25 µg/mL (≈ 4 µM) | 12.5 µg/mL (≈ 8 µM) | 25 µg/mL (≈ 16 µM) | 25 µg/mL (≈ 16 µM) | 25 µg/mL (≈ 16 µM) | 6.25 µg/mL (≈ 4 µM) | 25 µg/mL (≈ 16 µM) | 50 µg/mL (≈ 32 µM) | CCCCCCCC(=O)N[C@@H](C(=O)N[C@H](CCCN)C(=O)NCC(=O)N[C@H](CO)C(=O)N[C@H](Cc1c[nH]c2ccccc12)C(=O)N[C@@H](CO)C(=O)N[C@@H](CCCN)C(=O)N[C@H](CCCN)C(=O)N[C@@H](Cc1ccccc1)C(=O)N[C@@H](CCC(=O)O)C(=O)N[C@H](C(=O)N[C@@H](C(=O)N[C@@H](C)C(=O)O)[C@@H](C)CC)C(C)C)C(C)C (Octanoyl-[dV][dOrn]G[dS][dW]S[Orn][dOrn]FEV[d(aIle)]A-OH) |
| 12.5 µg/mL (≈ 8.22 µM) | 25 µg/mL (≈ 16.4 µM) | 25 µg/mL (≈ 16.4 µM) | 3.13 µg/mL (≈ 2.06 µM) | 6.25 µg/mL (≈ 4.11 µM) | 6.25 µg/mL (≈ 4.11 µM) | 6.25 µg/mL (≈ 4.11 µM) | 12.5 µg/mL (≈ 8.22 µM) | 6.25 µg/mL (≈ 4.11 µM) | 6.25 µg/mL (≈ 4.11 µM) | 50 µg/mL (≈ 32.9 µM) | CCCCCCCC(=O)N[C@@H](C(=O)N[C@H](CCN)C(=O)NCC(=O)N[C@H](CO)C(=O)N[C@H](Cc1c[nH]c2ccccc12)C(=O)N[C@@H](CO)C(=O)N[C@@H](CCN)C(=O)N[C@H](CCN)C(=O)N[C@@H](Cc1ccccc1)C(=O)N[C@@H](CCC(=O)O)C(=O)N[C@H](C(=O)N[C@@H](C(=O)N[C@@H](C)C(=O)O)[C@@H](C)CC)C(C)C)C(C)C |
| 25 µg/mL (≈ 16.6 µM) | 100 µg/mL (≈ 66.4 µM) | 50 µg/mL (≈ 33.2 µM) | 6.25 µg/mL (≈ 4.15 µM) | 12.5 µg/mL (≈ 8.3 µM) | 12.5 µg/mL (≈ 8.3 µM) | 25 µg/mL (≈ 16.6 µM) | 12.5 µg/mL (≈ 8.3 µM) | 12.5 µg/mL (≈ 8.3 µM) | 12.5 µg/mL (≈ 8.3 µM) | 50 µg/mL (≈ 33.2 µM) | CCCCCCCC(=O)N[C@@H](C(=O)N[C@H](CCN)C(=O)NCC(=O)N[C@H](CO)C(=O)N[C@H](Cc1c[nH]c2ccccc12)C(=O)N[C@@H](CO)C(=O)N[C@@H](CCN)C(=O)N[C@H](CCN)C(=O)N[C@@H](Cc1ccccc1)C(=O)N[C@@H](CCC(=O)O)C(=O)N[C@H](C(=O)N[C@@H](C(=O)N[C@@H](C)C(=O)O)C(C)C)C(C)C)C(C)C (Octanoyl-[dV][dDab]G[dS][dW]S[Dab][dDab]FEV[dV]A-OH) |
| > 100 µg/mL | > 100 µg/mL | > 100 µg/mL | > 100 µg/mL | > 100 µg/mL | > 100 µg/mL | > 100 µg/mL | > 100 µg/mL | > 100 µg/mL | > 100 µg/mL | > 100 µg/mL | CCCCCCCC(=O)N[C@@H](C(=O)N[C@H](CCCCN)C(=O)NCC(=O)N[C@H](CO)C(=O)N[C@H](Cc1c[nH]c2ccccc12)C(=O)N[C@@H](CO)C(=O)N[C@@H](CCCCN)C(=O)N[C@H](CCCCN)C(=O)N[C@@H](Cc1ccccc1)C(=O)N[C@@H](CCC(=O)O)C(=O)N[C@H](C(=O)N[C@@H](C(=O)N[C@@H](C)C(=O)O)C(C)C)C(C)C)C(C)C (HELM PEPTIDE1{[CCCCCCCC(=O)[*:2]].[dV].[dK].G.[dS].[dW].S.K.[dK].F.E.V.[dV].A}$$$$V2.0) |
